Publication PMC10362274 (iScience, 2023)

How the values were obtained:
[1] = test system: Tyr369-377-specific CD8^+ T cell clones; assay: IFNγ secretion assay; assay type: cell-based, human; conditions: 1/1 ratio with pulsed T2 cells, 24 h co-culture, ELISA, duplicates
Procedure, shortened: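 Tyrosinase-specific CD8+ T cell clones came from HLA-A2 tetramer sorting and limiting dilution. They were grown in RPMI with 8% pooled human serum and 150 IU/ml IL-2 at 37°C, 5% CO2. Clones were co-cultured 1:1 for 24 h with T2 cells pulsed with serial dilutions of native or oxidized peptide, in duplicate. IFNγ was measured by ELISA against an exponential standard curve.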

[2] = test system: Tyr369-377-specific CD8^+ T cell clones; assay: Standard 4-h 51Chromium release assay, peptide-pulsed T2 cells; assay type: cell-based, human; conditions: EC50 = peptide concentration giving 50% maximal killing; across YMD-specific CD8^+ T cell clones
[3] = test system: MAGE-A10-specific CD8^+ T cell clones; assay: as above; assay type: cell-based, human; conditions: n = 3 MAGE-A10-specific CD8^+ T cells; no titration of the antigenic peptides
HLA-A∗02:01 = HLA-A∗02:01 (Homo sapiens, UniProt P04439, D140Y/D185E/D98H/E176V/E277Q/G131W/G231S/I119V/I121R/I166T/I218V/L300P/L318F/N151K/N90K/P208A/P217A/Q86G/Q94H/R138H/R169H/T345S); conditions: refolded complex, ELISA
[4] = HPLC oxidation profiling of the YMD peptide using hydrogen peroxide; assay type: physicochemical
Procedure, shortened: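 Synthetic test peptide (~155 μM in LC-MS water) oxidized with varying hydrogen peroxide levels for 30 min at 4°C. For time courses, similar peptide level in 0.1% formic acid/2% acetonitrile with hydrogen peroxide in excess (120 mM), treated as constant for pseudo-first-order fitting. Forms resolved by RP-HPLC, fractions verified by offline MS/MS; triplicate points.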

Substance | IFNγ released compared with native [1] | EC50 compared with the native peptide [2] | further results
M2SO: Met2 sulfoxide of the YMD peptide | no significant differences |  | 
M6SO: Met6 sulfoxide of the YMD peptide | released more IFNγ | significant lower values | 
MAGE-A10_OX: oxidized form of MAGE-A10 254-262 peptide (GLYDGMEHL; not fully specified; oxidized Met (the underlined M of GLYDGMEHL; sulfoxide or sulfone not stated)) |  |  | EC50 compared with the native peptide [3]: slightly increased
YM2SODGTM6SOSQV [M2SOM6SO] | released more IFNγ | significant lower values | stability of the HLA-A∗02:01-peptide complex at t0 compared with HLA-A∗02:01-N (HLA-A∗02:01): more stable at t0
YMDGTMSQV [N] |  |  | time for 50% of the peptide to oxidize ([4]; 120 mM hydrogen peroxide, 4°C, pseudo-first-order kinetics, RP-HPLC UV 275 nm): ~20 min; fraction of the total found as complete oxidized to sulfone forms ([4]; 3 M hydrogen peroxide, after 10 days, RP-HPLC peak quantification): ~66%; transformation of the peptide to sulfoxide forms ([4]; hydrogen peroxide 600 mM or higher, 30 min, 4°C, RP-HPLC UV 275 nm): almost complete transformation
